Calls of active or inactive are those of the source. The rule behind the calls is not given here.
Key:
[1] = molecular target: T1, Amyloid-beta precursor protein (Homo sapiens, UniProt P05067); experiment: Inhibition of Amyloid beta (1 to 40) (unknown origin) aggregation assessed as amount of fibrils formation at 100 uM after 2 hrs by thioflavin T based spectrofluorimetric method
Summary of the method: (§1)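 Aβ40 pretreated in HFIP to remove preaggregates, then 30 μM peptide incubated 2 h at room temperature with inhibitor in PBS pH 7.4 (2% HFIP, 5% DMSO). ThT (3 μM, in 50 mM phosphate pH 6.0) fluorescence read at ex 450/em 486 nm. Inhibition = 100 − [(Fi−Fb)/F0×100]. IC50 from 5–7 concentrations in triplicate, ≥3 independent experiments, nonlinear regression; weaker compounds given as % inhibition ± SE at 100 μM.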

[2] = Cytotoxicity against human hCMEC/D3 cells up to 1 uM after 18 hrs by lactate dehydrogenase assay; assay type: cell-based; settings: hcmec/d3, 18 h
[3] = Cytotoxicity against human hCMEC/D3 cells at 10 to 20 uM after 18 hrs by lactate dehydrogenase assay; assay type: cell-based; settings: hcmec/d3, 18 h
[4] = molecular target: Soluble guanylate cyclase (Homo sapiens) (UniProt Q02153+O75343+P33402+Q02108); experiment: Activation of sGC in human hCMEC/D3 cells assessed as production of cGMP per million cells using [3H]-cGMP after 1 hr by liquid scintillation counting; assay type: cell-based; settings: CMEC/D3
Summary of the method: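 hCMEC/D3 cells (1×10^6, collagen-coated wells, supplemented EBM-2, 37°C, 5% CO2) switched to Hepes-Ca2+ buffer pH 7.4 with 1 mM IBMX. Exposed 1 h at 37°C to 0.1, 1, 5 or 10 μM; SNP 1 mM as reference NO donor. Ethanol-permeabilized, residue taken up in Tris-EDTA pH 8. cGMP quantified by [3H]-cGMP competitive radioimmunoassay with scintillation counting against a [3H]-cGMP titration curve; expressed as pmol/10^6 cells. Mean ± SEM, one-way ANOVA.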

[5] = molecular target: T1, Amyloid-beta precursor protein; experiment: Inhibition of Amyloid beta (1 to 40) (unknown origin) aggregation assessed as amount of fibrils formation after 2 hrs by thioflavin T based spectrofluorimetric method; summary of the method: as §1
[6] = molecular target: Microtubule-associated protein tau (Homo sapiens) (UniProt P10636); experiment: Inhibition of wild type human recombinant tau 2N4R aggregation assessed as reduction of formation rate and number of aggregates at 1 uM after 5 days using Congo Red staining
Sequence of Microtubule-associated protein tau (Homo sapiens) (P10636 whole entry): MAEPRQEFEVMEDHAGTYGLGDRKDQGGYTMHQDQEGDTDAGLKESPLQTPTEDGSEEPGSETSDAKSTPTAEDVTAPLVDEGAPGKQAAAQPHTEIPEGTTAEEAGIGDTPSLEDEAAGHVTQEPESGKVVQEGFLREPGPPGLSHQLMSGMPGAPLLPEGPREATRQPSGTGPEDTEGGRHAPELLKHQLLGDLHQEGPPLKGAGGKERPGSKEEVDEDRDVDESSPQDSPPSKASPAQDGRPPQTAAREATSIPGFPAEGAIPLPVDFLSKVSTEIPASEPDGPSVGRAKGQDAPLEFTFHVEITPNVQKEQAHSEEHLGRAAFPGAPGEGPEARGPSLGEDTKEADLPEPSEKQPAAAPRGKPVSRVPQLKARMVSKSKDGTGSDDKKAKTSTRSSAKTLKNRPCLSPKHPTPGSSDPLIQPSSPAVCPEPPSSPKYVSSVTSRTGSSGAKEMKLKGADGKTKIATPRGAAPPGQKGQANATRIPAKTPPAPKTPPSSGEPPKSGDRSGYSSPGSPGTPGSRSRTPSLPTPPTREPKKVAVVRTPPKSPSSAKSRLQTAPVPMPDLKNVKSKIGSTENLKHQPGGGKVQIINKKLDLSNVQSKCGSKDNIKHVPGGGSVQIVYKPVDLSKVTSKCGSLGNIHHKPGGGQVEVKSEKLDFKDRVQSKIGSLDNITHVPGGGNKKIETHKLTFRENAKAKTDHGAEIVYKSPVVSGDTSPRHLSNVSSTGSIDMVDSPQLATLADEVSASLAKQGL
Summary of the method: (§2)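 Recombinant human tau 2N4R, expressed in E. coli BL21(DE3), used at 8 μM with 300 μg/mL heparin in 35 mM MES pH 7.4, 1 mM DTT at 37°C, alone or with compound at 1 μM (final). Aliquots taken at 2 and 5 days, stained with Congo Red and examined under polarized light; also negatively stained with uranyl acetate for EM at 30,000 magnification.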

[7] = molecular target: Microtubule-associated protein tau (Homo sapiens) (UniProt P10636); experiment: Inhibition of wild type human recombinant tau 2N4R aggregation assessed as reduction of formation rate and number of aggregates at 1 uM after 48 hrs using Congo Red staining; summary of the method: as §2
Brain = experiment: Synaptic plasticity activity in hippocampal brain slices of C57BL/6 mouse assessed as protection against amyloid beta (1 to 42)-induced long-term potentiation inhibition after 20 mins; assay type: functional; parameters: scale not given: the % may be the effect or the level left
Summary of the method: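 Hippocampal slices (400 μm) from 30-day-old male C57BL/6 mice, recovered at 32°C in ACSF. Oligomerized Aβ42 (final 200 nM) was mixed with compound (final 2 μM), pre-incubated 30 min, then perfused 20 min before HFS. Schaffer collateral stimulation; CA1 fEPSP peak amplitude recorded 60 min post-HFS. LTP taken as mean over 55–60 min as % of baseline. Mean ± SEM, unpaired t-test.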

[8] = molecular target: T1, Amyloid-beta precursor protein; experiment: Inhibition of Amyloid beta (1 to 42) (unknown origin) aggregation assessed as amount of fibrils formation after 5 days by thioflavin T based spectrofluorimetric method

T1 sequence (P05067 whole entry): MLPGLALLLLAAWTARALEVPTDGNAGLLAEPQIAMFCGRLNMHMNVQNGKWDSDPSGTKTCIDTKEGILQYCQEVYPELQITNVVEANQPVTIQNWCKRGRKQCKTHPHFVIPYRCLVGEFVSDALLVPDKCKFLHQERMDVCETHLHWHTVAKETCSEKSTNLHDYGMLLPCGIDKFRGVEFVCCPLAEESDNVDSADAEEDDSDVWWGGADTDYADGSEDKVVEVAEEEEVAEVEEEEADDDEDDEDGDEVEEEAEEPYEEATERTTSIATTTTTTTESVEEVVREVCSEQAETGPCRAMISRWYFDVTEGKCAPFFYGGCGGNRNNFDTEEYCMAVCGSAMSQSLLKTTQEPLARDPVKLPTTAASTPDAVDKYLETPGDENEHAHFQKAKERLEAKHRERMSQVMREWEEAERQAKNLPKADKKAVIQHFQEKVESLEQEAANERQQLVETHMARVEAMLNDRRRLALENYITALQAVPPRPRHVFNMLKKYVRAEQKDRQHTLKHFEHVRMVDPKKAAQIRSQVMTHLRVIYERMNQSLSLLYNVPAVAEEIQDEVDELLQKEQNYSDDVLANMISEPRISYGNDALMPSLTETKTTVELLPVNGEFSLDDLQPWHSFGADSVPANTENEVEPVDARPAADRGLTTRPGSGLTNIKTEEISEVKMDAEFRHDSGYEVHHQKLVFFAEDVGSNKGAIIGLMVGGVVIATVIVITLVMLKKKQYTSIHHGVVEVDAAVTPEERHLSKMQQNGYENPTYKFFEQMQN

SMILES | inhibition [1] [%] | Activity [2] | Activity [3] | Activity [4] | inhibition [5] | inhibition [6] | inhibition [7] | IC50 [5] [µM] | Activity (Brain) [%] | IC50 [8] [µM]
CCN1/C(=C/C=C/c2sc3ccccc3[n+]2CC)Sc2ccc(OCc3no[n+]([O-])c3C(N)=O)cc21.[I-] | 26 | Non-toxic | Non-toxic | Dose-dependent effect | – | – | – | – | – | –
CCCOc1ccc2c(c1)N(CC)/C(=C/C=C/c1sc3ccc(OCCC)cc3[n+]1CC)S2.[I-] | – | Non-toxic | Non-toxic | Dose-dependent effect | inactive | – | – | – | – | –
CCN1/C(=C/C=C/c2sc3ccc(OCCCO[N+](=O)[O-])cc3[n+]2CC)Sc2ccc(OCCCO[N+](=O)[O-])cc21.O=S(=O)([O-])C(F)(F)F | 26 | Non-toxic | Non-toxic | Dose-dependent effect | – | Active | Active | – | – | –
CCN1/C(=C/C=C/c2sc3ccccc3[n+]2CC)Sc2ccc(Oc3no[n+]([O-])c3S(=O)(=O)c3ccccc3)cc21.[I-] | – | Non-toxic | Non-toxic | Dose-dependent effect | – | Active | Active | 21 | – | –
CCN1/C(=C/C=C/c2sc3ccc(OCc4no[n+]([O-])c4C(N)=O)cc3[n+]2CC)Sc2ccc(OCc3no[n+]([O-])c3C(N)=O)cc21.O=S(=O)([O-])C(F)(F)F | 17 | Non-toxic | Non-toxic | Dose-dependent effect | – | – | – | – | – | –
CCN1/C(=C/C=C/c2sc3ccccc3[n+]2CC)Sc2ccccc21.[I-] | – | Non-toxic | Non-toxic | – | – | – | – | 3.1 | 34.7 | 3.3
CCN1/C(=C/C=C/c2sc3ccccc3[n+]2CC)Sc2ccc(OCCCO[N+](=O)[O-])cc21.[I-] | – | Non-toxic | Non-toxic | Dose-dependent effect | – | Active | Active | 8.1 | 69.3 | 7.7
CCCOc1ccc2c(c1)N(CC)/C(=C/C=C/c1sc3ccccc3[n+]1CC)S2.[I-] | – | Non-toxic | Non-toxic | Dose-dependent effect | – | – | – | 7 | – | 0.8
CCN1/C(=C/C=C/c2sc3ccccc3[n+]2CC)Sc2ccc(Oc3no[n+]([O-])c3-c3ccccc3)cc21.[I-] | – | Non-toxic | Non-toxic | Dose-dependent effect | – | Active | Active | 1.8 | 90.8 | 1.6
CN(C)c1ccc2nc3ccc(=[N+](C)C)cc-3sc2c1 | – | – | – | – | – | – | – | 4.5 | – | –
